Data: ChEMBL document CHEMBL3421595, “Design and Synthesis of New α-Naphthoflavones as Cytochrome P450 (CYP) 1B1 Inhibitors To Overcome Docetaxel-Resistance Associated with CYP1B1 Overexpression” (J Med Chem, 2015)

Organism: Homo sapiens
Test: Selectivity index, ratio of IC50 for human CYP1A1 to IC50 for human CYP1B1
Method in brief: (§1)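 Recombinant human CYP1B1, 1A1 and 1A2 in a standard EROD assay. 7-Ethoxyresorufin fixed at 150 nM. NADPH regeneration system: 1.3 mM NADP+, 3.3 mM G-6-P, 0.5 U/mL G6-PD. Incubation time 35 min for CYP1B1, 15 min for 1A1 and 50 min for 1A2. Resorufin fluorescence read at ex 545 / em 590 nm. IC50 by Probit analysis; selectivity taken as the ratio of IC50 values.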

Row | Compound | Ratio IC50
1 | COc1ccc(OC)c2c1c(OC)cc1c(=O)c(O)c(-c3ccc(Cl)cc3)oc12 | 5.4
2 | COc1ccccc1-c1cc(=O)c2cc(OC)c3c(OC)ccc(OC)c3c2o1 | 2.1
3 | COc1ccc(OC)c2c1c(OC)cc1c(=O)cc(-c3cccc(Cl)c3)oc12 | 21
4 | COc1ccc(OC)c2c1c(OC)cc1c(=O)c(O)c(-c3ccccc3Cl)oc12 | 21
5 | COc1ccc(OC)c2c1c(OC)cc1c(=O)cc(-c3ccc(Cl)cc3)oc12 | 9
6 | COc1ccc(OC)c2c1c(OC)cc1c(=O)c(O)c(-c3ccccc3)oc12 | 14
7 | COc1ccc(OC)c2c1c(OC)cc1c(=O)c(OCCOC(=O)[C@H](C)N)c(-c3cccc(F)c3)oc12 | 0.4
8 | COc1ccc(OC)c2c1c(OC)cc1c(=O)cc(-c3ccc(OCc4ccccc4)cc3)oc12 | 0.09
9 | COc1ccc(OC)c2c1c(OC)cc1c(=O)c(O)c(-c3cccc(F)c3)oc12 | 223
10 | COc1ccc(OC)c2c1c(OC)cc1c(=O)cc(-c3ccccc3O)oc12 | 0.19
11 | COc1ccc(OC)c2c1c(OC)cc1c(=O)cc(-c3ccccc3Cl)oc12 | 17.5
12 | COc1ccc(OC)c2c1c(OC)cc1c(=O)c(OCCOC(=O)CN)c(-c3cccc(F)c3)oc12 | 0.69
13 | COc1ccc(OC)c2c1c(OC)cc1c(=O)c(OCCOC(=O)[C@@H](N)C(C)C)c(-c3cccc(F)c3)oc12 | 1.7

Each compound was assayed against T1, Cytochrome P450 1A1 (Homo sapiens, UniProt P04798) (assay: Inhibition of human CYP1A1 assessed as reduction in 7-ethoxyresorufin O-deethylation activity by fluorescence based EROD assay).
T1 sequence (P04798 whole entry): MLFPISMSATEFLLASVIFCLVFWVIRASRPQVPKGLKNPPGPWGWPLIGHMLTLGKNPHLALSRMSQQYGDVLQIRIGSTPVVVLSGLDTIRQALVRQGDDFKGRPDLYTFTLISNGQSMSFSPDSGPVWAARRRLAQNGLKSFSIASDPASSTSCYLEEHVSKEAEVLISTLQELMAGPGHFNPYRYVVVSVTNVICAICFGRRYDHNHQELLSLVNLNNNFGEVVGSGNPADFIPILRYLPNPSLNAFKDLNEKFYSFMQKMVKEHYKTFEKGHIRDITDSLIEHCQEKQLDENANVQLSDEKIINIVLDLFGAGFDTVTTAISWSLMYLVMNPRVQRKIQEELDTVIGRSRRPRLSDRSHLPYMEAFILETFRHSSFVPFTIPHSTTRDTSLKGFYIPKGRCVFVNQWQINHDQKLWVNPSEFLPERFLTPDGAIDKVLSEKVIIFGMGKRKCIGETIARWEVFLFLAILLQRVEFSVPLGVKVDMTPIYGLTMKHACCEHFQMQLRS
Format: ADME
Method in brief: as §1

Row | Compound | IC50 [nM]
14 | COc1ccc(OC)c2c1c(OC)cc1c(=O)cc(-c3ccc(OCc4ccccc4)c(OCc4ccccc4)c3)oc12 | 535
15 | COc1ccc(OC)c2c1c(OC)cc1c(=O)c(O)c(-c3ccc(Cl)cc3)oc12 | 26.9
16 | COc1ccccc1-c1cc(=O)c2cc(OC)c3c(OC)ccc(OC)c3c2o1 | 18.8
17 | COc1ccc(OC)c2c1c(OC)cc1c(=O)c(O)c(-c3ccccc3Cl)oc12 | 32.9
18 | COc1ccc(OC)c2c1c(OC)cc1c(=O)cc(-c3ccc(Cl)cc3)oc12 | 1.8
19 | COc1ccc(OC)c2c1c(OC)cc1c(=O)c(OCCOC(=O)[C@H](C)N)c(-c3cccc(F)c3)oc12 | 39.4
20 | COc1ccc(OC)c2c1c(OC)cc1c(=O)c(O)c(-c3cccc(F)c3)oc12 | 66.9
21 | COc1ccc(OC)c2c1c(OC)cc1c(=O)c(OCCOC(=O)[C@@H](N)C(C)C)c(-c3cccc(F)c3)oc12 | 192

More lines, now with the values ahead:

Row | IC50 [nM] | Compound
22 | 6.4 | COc1ccc(OC)c2c1c(OC)cc1c(=O)cc(-c3cccc(Cl)c3)oc12
23 | 31.6 | COc1ccc(OC)c2c1c(OC)cc1c(=O)c(O)c(-c3ccccc3)oc12
24 | 67.8 | COc1ccc(OC)c2c1c(OC)cc1c(=O)cc(-c3ccc(OCc4ccccc4)cc3)oc12
25 | 12.1 | COc1ccc(OC)c2c1c(OC)cc1c(=O)cc(-c3ccccc3O)oc12
26 | 19.2 | COc1ccc(OC)c2c1c(OC)cc1c(=O)cc(-c3ccccc3Cl)oc12
27 | 13.6 | COc1ccc(OC)c2c1c(OC)cc1c(=O)c(OCCOC(=O)CN)c(-c3cccc(F)c3)oc12

Organism: Homo sapiens
Test: Selectivity index, ratio of IC50 for human CYP1A2 to IC50 for human CYP1B1
Method in brief: as §1

Row | Compound | Ratio IC50
28 | COc1ccc(OC)c2c1c(OC)cc1c(=O)c(O)c(-c3ccc(Cl)cc3)oc12 | 17
29 | COc1ccccc1-c1cc(=O)c2cc(OC)c3c(OC)ccc(OC)c3c2o1 | 1.5
30 | COc1ccc(OC)c2c1c(OC)cc1c(=O)cc(-c3cccc(Cl)c3)oc12 | 204
31 | COc1ccc(OC)c2c1c(OC)cc1c(=O)c(O)c(-c3ccccc3Cl)oc12 | 31
32 | COc1ccc(OC)c2c1c(OC)cc1c(=O)cc(-c3ccc(Cl)cc3)oc12 | 139
33 | COc1ccc(OC)c2c1c(OC)cc1c(=O)c(O)c(-c3ccccc3)oc12 | 15
34 | COc1ccc(OC)c2c1c(OC)cc1c(=O)c(OCCOC(=O)[C@H](C)N)c(-c3cccc(F)c3)oc12 | 0.87
35 | COc1ccc(OC)c2c1c(OC)cc1c(=O)cc(-c3ccc(OCc4ccccc4)cc3)oc12 | 0.06
36 | COc1ccc(OC)c2c1c(OC)cc1c(=O)c(O)c(-c3cccc(F)c3)oc12 | 88
37 | COc1ccc(OC)c2c1c(OC)cc1c(=O)cc(-c3ccccc3O)oc12 | 0.8
38 | COc1ccc(OC)c2c1c(OC)cc1c(=O)cc(-c3ccccc3Cl)oc12 | 53
39 | COc1ccc(OC)c2c1c(OC)cc1c(=O)c(OCCOC(=O)CN)c(-c3cccc(F)c3)oc12 | 2.9
40 | COc1ccc(OC)c2c1c(OC)cc1c(=O)c(OCCOC(=O)[C@@H](N)C(C)C)c(-c3cccc(F)c3)oc12 | 0.6

These compounds were tested against T2, Cytochrome P450 1B1 (Homo sapiens, UniProt Q16678) (assay: Inhibition of human CYP1B1 assessed as reduction in 7-ethoxyresorufin O-deethylation activity by fluorescence based EROD assay).
T2 sequence (Q16678 whole entry): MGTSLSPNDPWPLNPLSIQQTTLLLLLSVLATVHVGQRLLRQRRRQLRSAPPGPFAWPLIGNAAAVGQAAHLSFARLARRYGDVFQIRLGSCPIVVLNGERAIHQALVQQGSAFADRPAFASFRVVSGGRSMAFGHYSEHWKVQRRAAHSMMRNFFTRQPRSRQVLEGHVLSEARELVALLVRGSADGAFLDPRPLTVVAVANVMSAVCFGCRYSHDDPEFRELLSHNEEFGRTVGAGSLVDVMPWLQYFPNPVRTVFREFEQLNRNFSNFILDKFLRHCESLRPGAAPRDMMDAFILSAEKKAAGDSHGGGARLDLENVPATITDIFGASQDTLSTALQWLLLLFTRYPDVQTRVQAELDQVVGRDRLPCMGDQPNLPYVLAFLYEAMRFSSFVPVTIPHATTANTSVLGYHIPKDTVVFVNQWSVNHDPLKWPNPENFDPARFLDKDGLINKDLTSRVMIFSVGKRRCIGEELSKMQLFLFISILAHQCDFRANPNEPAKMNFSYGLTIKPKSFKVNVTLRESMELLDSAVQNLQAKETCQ
Method in brief: (§2)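 Recombinant human CYP1B1, 1A1 and 1A2 in a standard EROD assay. NADPH regeneration system: 1.3 mM NADP+, 3.3 mM G-6-P, 0.5 U/mL G6-PD. Incubation time 35 min for CYP1B1, 15 min for 1A1 and 50 min for 1A2. IC50 by Probit analysis; selectivity taken as the ratio of IC50 values.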

Row | Compound | IC50 [nM]
41 | COc1ccc(OC)c2c1c(OC)cc1c(=O)cc(-c3ccc(OCc4ccccc4)c(OCc4ccccc4)c3)oc12 | > 100000
42 | COc1ccc(OC)c2c1c(OC)cc1c(=O)c(O)c(-c3ccc(Cl)cc3)oc12 | 5
43 | COc1ccccc1-c1cc(=O)c2cc(OC)c3c(OC)ccc(OC)c3c2o1 | 9
44 | COc1ccc(OC)c2c1c(OC)cc1c(=O)c(O)c(-c3ccccc3Cl)oc12 | 1.6
45 | COc1ccc(OC)c2c1c(OC)cc1c(=O)cc(-c3ccc(Cl)cc3)oc12 | 0.2
46 | COc1ccc(OC)c2c1c(OC)cc1c(=O)c(OCCOC(=O)[C@H](C)N)c(-c3cccc(F)c3)oc12 | 98.4
47 | COc1ccc(OC)c2c1c(OC)cc1c(=O)c(O)c(-c3cccc(F)c3)oc12 | 0.3
48 | COc1ccc(OC)c2c1c(OC)cc1c(=O)c(OCCOC(=O)[C@@H](N)C(C)C)c(-c3cccc(F)c3)oc12 | 114

Other lines, results leading:

Row | IC50 [nM] | Compound
49 | 0.3 | COc1ccc(OC)c2c1c(OC)cc1c(=O)cc(-c3cccc(Cl)c3)oc12
50 | 2.3 | COc1ccc(OC)c2c1c(OC)cc1c(=O)c(O)c(-c3ccccc3)oc12
51 | 771 | COc1ccc(OC)c2c1c(OC)cc1c(=O)cc(-c3ccc(OCc4ccccc4)cc3)oc12
52 | 62.9 | COc1ccc(OC)c2c1c(OC)cc1c(=O)cc(-c3ccccc3O)oc12
53 | 1.1 | COc1ccc(OC)c2c1c(OC)cc1c(=O)cc(-c3ccccc3Cl)oc12
54 | 19.6 | COc1ccc(OC)c2c1c(OC)cc1c(=O)c(OCCOC(=O)CN)c(-c3cccc(F)c3)oc12

The compounds below were run against T3, Cytochrome P450 1A2 (Homo sapiens, UniProt P05177) (assay: Inhibition of human CYP1A2 assessed as reduction in 7-ethoxyresorufin O-deethylation activity by fluorescence based EROD assay).
T3 sequence (P05177 whole entry): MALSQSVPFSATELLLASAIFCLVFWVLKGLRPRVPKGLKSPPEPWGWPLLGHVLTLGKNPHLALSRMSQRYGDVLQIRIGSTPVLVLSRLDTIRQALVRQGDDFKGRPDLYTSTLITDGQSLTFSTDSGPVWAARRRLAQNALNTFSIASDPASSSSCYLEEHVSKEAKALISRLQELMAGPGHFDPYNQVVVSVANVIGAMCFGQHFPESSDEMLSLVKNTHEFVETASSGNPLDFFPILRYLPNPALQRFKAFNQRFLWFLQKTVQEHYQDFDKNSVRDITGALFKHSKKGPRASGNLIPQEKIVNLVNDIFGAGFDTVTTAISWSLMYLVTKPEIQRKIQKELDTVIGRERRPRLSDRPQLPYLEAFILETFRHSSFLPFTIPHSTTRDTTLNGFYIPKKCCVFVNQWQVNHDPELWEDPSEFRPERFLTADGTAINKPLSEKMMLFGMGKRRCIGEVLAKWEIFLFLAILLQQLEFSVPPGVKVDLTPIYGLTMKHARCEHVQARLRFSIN
Format: ADME
Method in brief: as §2

Row | Compound | IC50 [nM]
55 | COc1ccc(OC)c2c1c(OC)cc1c(=O)cc(-c3ccc(OCc4ccccc4)c(OCc4ccccc4)c3)oc12 | 96.9
56 | COc1ccc(OC)c2c1c(OC)cc1c(=O)c(O)c(-c3ccc(Cl)cc3)oc12 | 83.3
57 | COc1ccccc1-c1cc(=O)c2cc(OC)c3c(OC)ccc(OC)c3c2o1 | 13.5
58 | COc1ccc(OC)c2c1c(OC)cc1c(=O)c(O)c(-c3ccccc3Cl)oc12 | 49.6
59 | COc1ccc(OC)c2c1c(OC)cc1c(=O)cc(-c3ccc(Cl)cc3)oc12 | 27.7
60 | COc1ccc(OC)c2c1c(OC)cc1c(=O)c(OCCOC(=O)[C@H](C)N)c(-c3cccc(F)c3)oc12 | 85.9
61 | COc1ccc(OC)c2c1c(OC)cc1c(=O)c(O)c(-c3cccc(F)c3)oc12 | 26.5
62 | COc1ccc(OC)c2c1c(OC)cc1c(=O)c(OCCOC(=O)[C@@H](N)C(C)C)c(-c3cccc(F)c3)oc12 | 68.3

Results, then the compound that gave them:

Row | IC50 [nM] | Compound
63 | 61.1 | COc1ccc(OC)c2c1c(OC)cc1c(=O)cc(-c3cccc(Cl)c3)oc12
64 | 34.4 | COc1ccc(OC)c2c1c(OC)cc1c(=O)c(O)c(-c3ccccc3)oc12
65 | 43 | COc1ccc(OC)c2c1c(OC)cc1c(=O)cc(-c3ccc(OCc4ccccc4)cc3)oc12
66 | 50.6 | COc1ccc(OC)c2c1c(OC)cc1c(=O)cc(-c3ccccc3O)oc12
67 | 58 | COc1ccc(OC)c2c1c(OC)cc1c(=O)cc(-c3ccccc3Cl)oc12
68 | 56.2 | COc1ccc(OC)c2c1c(OC)cc1c(=O)c(OCCOC(=O)CN)c(-c3cccc(F)c3)oc12
